Measurements collected from several papers.
Protocols differ between the studies behind these lines.
pknB: Serine/threonine-protein kinase PknB (pknB, Mycobacterium tuberculosis, UniProt P9WI81)
1-deoxy-D-xylulose 5-phosphate reductoisomerase: 1-deoxy-D-xylulose 5-phosphate reductoisomerase (Mycobacterium tuberculosis, UniProt P9WNS1)
ENAH: Protein enabled homolog (ENAH, UniProt Q8N8S7)
DPP4: Dipeptidyl peptidase 4 (DPP4, Homo sapiens, UniProt P27487)

`COc1cccc(-c2ccnc(Nc3ccc(N4CCN(C(=O)OC(C)(C)C)CC4)c(C(F)(F)F)c3)n2)c1` has an IC50 of over 20 µM (pknB; enzyme activity; inhibitor).
`CC(=O)N(O)CCC(c1ccc(-c2ccsc2)cc1)P(=O)(O)O` (stereo not shown) has an IC50 of 5.7 µM (1-deoxy-D-xylulose 5-phosphate reductoisomerase; enzyme activity; inhibitor; absorbance; pH 7.5).
For `CC(C)(C)OC(=O)N1CCN(c2ccc(Nc3nccc(-c4ccccc4)n3)cc2C(F)(F)F)CC1`, the IC50 was over 20 µM (pknB; enzyme activity; inhibitor).
`CC(=O)N[C@@H](CO)C(=O)N[C@@H](Cc1ccccc1)C(=O)N[C@@H](CCC(=O)O)C(=O)N[C@@H](Cc1ccccc1Cl)C(=O)N1CCC[C@H]1C(=O)N1CCC[C@H]1C(=O)N1CCC[C@H]1C(=O)N1CCC[C@H]1C(=O)O` has a Kd of 4.6 µM (ENAH; binding; fluorescence).
The IC50 of `CC(C)[C@H](N)C(=O)N1CCC[C@H]1C(=O)N[C@H](C(=O)N1CCC[C@H]1C(=O)NCC(=O)O)C(C)C` is reported as 84.9 µM (DPP4; enzyme activity; inhibitor; absorbance; pH 8).
`CC(=O)N(O)CCC(c1ccc2c(c1)OCO2)P(=O)(O)O` (stereo not shown) gave an IC50 of 1.5 µM (1-deoxy-D-xylulose 5-phosphate reductoisomerase; enzyme activity; inhibitor; absorbance; pH 7.5).
`CC(C)[C@H](N)C(=O)N1CCC[C@H]1C(=O)N[C@H](C(=O)N1CCC[C@H]1C(=O)N[C@@H](Cc1ccc(O)cc1)C(=O)O)C(C)C` has an IC50 of 80.7 µM (DPP4; enzyme activity; inhibitor; absorbance; pH 8).
`CC(=O)N[C@@H](Cc1ccccc1Cl)C(=O)N1CCC[C@H]1C(=O)N1CCC[C@H]1C(=O)N1CCC[C@H]1C(=O)N1CCC[C@H]1C(=O)N[C@H](C(=O)N[C@@H](CCC(=O)O)C(=O)N[C@@H](CC(=O)O)C(=O)N[C@@H](CCC(=O)O)C(=O)N[C@@H](C)C(N)=O)[C@@H](C)O` has a Kd of 3.5 µM (ENAH; binding; fluorescence).
With `CC(=O)N(O)CCC(c1ccc(-c2c(C)noc2C)cc1)P(=O)(O)O` (stereo not shown) the IC50 was 21.5 µM (1-deoxy-D-xylulose 5-phosphate reductoisomerase; enzyme activity; inhibitor; absorbance; pH 7.5).
`CC(C)[C@H](N)C(=O)N1CCC[C@H]1C(=O)N[C@H](C(=O)N1CCC[C@H]1C(=O)N[C@@H](CO)C(=O)O)C(C)C` gave an IC50 of 92.9 µM (DPP4; enzyme activity; inhibitor; absorbance; pH 8).
